Series [1] concerns the target Serine/threonine-protein kinase B-raf (Homo sapiens, UniProt P15056). In words: Inhibition of full-length BRAF (unknown origin).
A short description of series [2]: Clearance in dog at 0.2 mg/kg, iv or 0.4 mg/kg, po. Type of series: ADME, organism-based, Canis lupus familiaris. Particulars: in vivo.
The target in series [3] is Voltage-gated inwardly rectifying potassium channel KCNH2 (Homo sapiens, UniProt Q12809). In words: Inhibition of human ERG by patch clamp method. A digest of the protocol:
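hERG inhibition measured by manual patch clamp.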

In series [4] the target is RAF proto-oncogene serine/threonine-protein kinase (Homo sapiens, UniProt P04049). In words: Binding affinity to wild-type human partial length CRAF (I330 to T640 residues) expressed in bacterial expression system by Kinomescan method.
Chain of RAF proto-oncogene serine/threonine-protein kinase (P04049 whole entry, the tested form may be a part): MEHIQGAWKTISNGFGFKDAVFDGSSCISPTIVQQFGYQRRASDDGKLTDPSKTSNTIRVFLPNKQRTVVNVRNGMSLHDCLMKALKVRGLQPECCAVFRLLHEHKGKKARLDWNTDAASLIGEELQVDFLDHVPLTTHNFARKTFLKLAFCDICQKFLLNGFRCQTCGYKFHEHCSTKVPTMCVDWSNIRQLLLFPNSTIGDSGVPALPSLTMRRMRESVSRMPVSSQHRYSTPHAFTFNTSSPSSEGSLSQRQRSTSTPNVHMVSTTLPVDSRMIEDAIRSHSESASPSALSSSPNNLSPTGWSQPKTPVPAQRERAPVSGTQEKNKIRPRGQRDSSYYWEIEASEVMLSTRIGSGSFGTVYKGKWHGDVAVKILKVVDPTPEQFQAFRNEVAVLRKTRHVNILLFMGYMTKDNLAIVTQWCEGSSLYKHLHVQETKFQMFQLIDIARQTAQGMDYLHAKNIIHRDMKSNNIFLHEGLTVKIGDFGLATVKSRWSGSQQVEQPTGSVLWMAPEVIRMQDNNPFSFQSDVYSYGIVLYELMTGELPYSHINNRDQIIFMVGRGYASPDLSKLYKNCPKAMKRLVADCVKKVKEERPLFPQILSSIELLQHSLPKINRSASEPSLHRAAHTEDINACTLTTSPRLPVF
Series [5] in a line: Stability of the compound in human plasma assessed as parent compound remaining measured after 3 hrs. Format: ADME, cell-free. Particulars: read-out: Stability. A digest of the protocol:
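Compound incubated in human plasma for 3 h; stability expressed as percent remaining intact.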

In series [6] the test system is Serine/threonine-protein kinase B-raf (Homo sapiens), P15056 [V600E]. Kind of series: Binding affinity to human partial length BRAF V600E mutant (S429 to E741 residues) expressed in mammalian expression system at 1 uM by Kinomescan method relative to control.
Chain of Serine/threonine-protein kinase B-raf (Homo sapiens), P15056 [V600E] (P15056 whole entry V600E, the tested form may be a part): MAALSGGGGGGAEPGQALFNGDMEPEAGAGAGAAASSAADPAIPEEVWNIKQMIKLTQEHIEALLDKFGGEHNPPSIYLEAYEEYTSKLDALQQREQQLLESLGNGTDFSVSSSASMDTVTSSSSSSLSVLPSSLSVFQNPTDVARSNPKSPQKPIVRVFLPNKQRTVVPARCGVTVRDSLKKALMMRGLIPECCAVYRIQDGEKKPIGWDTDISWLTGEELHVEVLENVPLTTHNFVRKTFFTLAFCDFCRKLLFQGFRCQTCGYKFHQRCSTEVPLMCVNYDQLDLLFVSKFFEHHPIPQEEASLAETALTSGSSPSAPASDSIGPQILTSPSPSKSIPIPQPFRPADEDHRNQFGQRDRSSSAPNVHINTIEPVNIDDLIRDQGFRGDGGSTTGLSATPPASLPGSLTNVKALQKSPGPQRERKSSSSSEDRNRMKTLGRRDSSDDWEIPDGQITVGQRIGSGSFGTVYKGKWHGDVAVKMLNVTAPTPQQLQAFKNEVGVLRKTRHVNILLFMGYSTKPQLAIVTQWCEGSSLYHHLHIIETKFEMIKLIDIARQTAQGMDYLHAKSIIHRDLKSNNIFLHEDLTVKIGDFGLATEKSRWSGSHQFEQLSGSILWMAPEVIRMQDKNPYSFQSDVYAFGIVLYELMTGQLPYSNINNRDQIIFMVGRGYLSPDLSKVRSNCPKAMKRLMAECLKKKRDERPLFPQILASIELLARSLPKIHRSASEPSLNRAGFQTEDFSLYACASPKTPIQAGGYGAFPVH
Series [7] in a line: Cmax in nude rat xenografted with human Calu6 cells harboring KRAS Q61K mutant at 75 mg/kg, po administered daily for 18 days starting from day 13 post tumor implantation and measured on day 31. Format: ADME, organism-based. Details: dose 75 mg/kg, route oral. Particulars: in vivo. A digest of the protocol:
(§1)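 Nude rats carrying Calu-6 (KRAS Q61K) NSCLC xenografts were dosed p.o. once daily at 15, 35, 75 or 150 mg/kg from day 13 to day 31 after implant. Plasma was collected after the last dose and drug concentration was measured. AUC and Cmax were calculated per dose on day 31.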
For orientation: Xenograft models place foreign cells or tissue in a host animal.

Series [8] in a line: Stimulation of BRAF-CRAF dimerization in human HCT116 cells measured after 2 hrs by NanoBit luciferase complementation assay. Type of series: cell-based. As to conditions: read-out: EC50.
Series [9] can be described thus: Time of last measurable concentration in nude rat xenografted with human Calu6 cells harboring KRAS Q61K mutant at 35 mg/kg, po administered daily for 18 days starting from day 13 post tumor implantation and measured on day 31. Format: ADME, organism-based. As to conditions: in vivo, 432 h. A digest of the protocol:
(§2)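 Calu-6 xenograft nude rats were dosed orally once daily at 15, 35, 75 or 150 mg/kg from day 13 after implantation to day 31. Plasma was collected after the last dose on day 31, drug concentrations were measured, and PK parameters including AUC were calculated for each dose.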

The nature of series [10]: Time at which free plasma concentration stays above in vitro IC50 for CRAF in human Calu6 cells assessed as reduction MEK phosphorylation in nude rat xenografted with human Calu6 cells harboring KRAS Q61K mutant at 150 mg/kg, po. Type of series: ADME, organism-based. Particulars: in vivo.
Series [11] in a line: Apparent permeability across basolateral to apical side in human Caco2 cells at pH 7.4 by LC/MS/MS analysis. Format: ADME, cell-based. As to conditions: Caco-2, pH 7.4. On the technique in general: Passage across Caco-2 layers is used to estimate intestinal permeability.
Series [12] has as its target T1, Discoidin domain-containing receptor 2 (Homo sapiens) (UniProt Q16832).
T1 sequence (whole entry): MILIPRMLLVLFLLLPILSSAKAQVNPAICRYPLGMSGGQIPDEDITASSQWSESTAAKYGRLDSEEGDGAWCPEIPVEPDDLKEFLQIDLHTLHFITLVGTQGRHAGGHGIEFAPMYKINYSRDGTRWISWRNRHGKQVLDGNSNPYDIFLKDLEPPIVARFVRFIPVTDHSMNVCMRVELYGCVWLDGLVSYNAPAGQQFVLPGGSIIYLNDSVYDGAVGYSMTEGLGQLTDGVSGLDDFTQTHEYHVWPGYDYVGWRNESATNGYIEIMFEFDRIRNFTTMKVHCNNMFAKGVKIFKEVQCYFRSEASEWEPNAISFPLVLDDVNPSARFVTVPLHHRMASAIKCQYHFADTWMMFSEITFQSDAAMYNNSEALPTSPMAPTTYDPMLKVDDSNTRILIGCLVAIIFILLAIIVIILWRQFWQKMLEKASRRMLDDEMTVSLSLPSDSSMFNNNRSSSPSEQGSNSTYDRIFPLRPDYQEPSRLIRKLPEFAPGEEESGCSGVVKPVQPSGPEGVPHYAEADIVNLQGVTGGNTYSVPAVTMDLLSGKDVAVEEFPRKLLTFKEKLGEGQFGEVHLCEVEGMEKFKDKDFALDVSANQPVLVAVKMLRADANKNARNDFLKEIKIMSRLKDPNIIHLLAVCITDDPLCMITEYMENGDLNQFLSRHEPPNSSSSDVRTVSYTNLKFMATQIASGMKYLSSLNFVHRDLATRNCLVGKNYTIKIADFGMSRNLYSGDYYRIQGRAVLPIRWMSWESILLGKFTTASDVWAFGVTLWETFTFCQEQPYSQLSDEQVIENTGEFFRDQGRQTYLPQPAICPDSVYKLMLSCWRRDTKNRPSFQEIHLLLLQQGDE
In words: Binding affinity to wild-type human partial length DDR2 (V555 to E855 residues) expressed in mammalian expression system at 1 uM by Kinomescan method relative to control. A digest of the protocol: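 KINOMEscan competition binding panel of about 456 kinases, compound tested at 1 μM. Activity is given as % of control = [(test signal − positive control signal)/(negative control signal − positive control signal)] × 100.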

Series [13] in a line: Lipophilicity, log P of the compound at pH 6.5. Format: physicochemical. As to conditions: buffer.
Series [14] can be described thus: Volume of distribution at steady state in dog at 0.2 mg/kg, iv or 0.4 mg/kg, po. Format: ADME, organism-based, Canis lupus familiaris. As to conditions: in vivo, read-out: Vdss.
Series [15] in a line: Tmax in nude rat xenografted with human Calu6 cells harboring KRAS Q61K mutant at 35 mg/kg, po administered daily for 18 days starting from day 13 post tumor implantation and measured on day 31. Format: ADME, organism-based. Particulars: in vivo. A digest of the protocol: as §2
Series [16] can be described thus: Intrinsic clearance in human liver microsomes. Type of series: ADME, Microsome. Particulars: read-out: CLH. On the technique in general: Liver microsomes are a subcellular fraction often used to study metabolism.
Series [17] has as its target Platelet-derived growth factor receptor beta (Homo sapiens, UniProt P09619). In words: Binding affinity to wild-type human partial length PDGFRB (V582 to Y1009 residues) expressed in bacterial expression system by Kinomescan method.
Series [18] in a line: AUC (infinity) in mouse at 4 mg/kg, po. Format: ADME, organism-based. The arrangement: dose 4 mg/kg, route oral, time infinity. As to conditions: in vivo.
A short description of series [19]: Cmax in dog at 0.4 mg/kg, po. Details: dose 0.4 mg/kg, route oral. Type of series: ADME, organism-based, Canis lupus familiaris. Particulars: in vivo.
Series [20] is described as follows: Tmax in nude rat xenografted with human Calu6 cells harboring KRAS Q61K mutant at 15 mg/kg, po administered daily for 18 days starting from day 13 post tumor implantation and measured on day 31. As to conditions: in vivo. Type of series: ADME, organism-based. A digest of the protocol:
as §2

The next series concerns Calu-6. Kind of series: Antitumor activity against human Calu6 cells harboring KRAS Q61K mutant xenografted in nude rat assessed as tumor growth at 15 mg/kg, po administered daily for 18 days starting from day 13 post tumor implantation and measured on day 31 relative to control. Format: functional. The method in brief:
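Nude rats bearing Calu-6 (KRAS Q61K) human NSCLC xenografts received vehicle or drug p.o. daily at 15, 35, 75 or 150 mg/kg. Dosing began 13 days after tumor implantation and ran to day 31, i.e. 18 days of treatment. Tumor volumes were read out as %T/C or % regression versus vehicle on day 31. Body weight was also tracked.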

A short description of series [21]: Distribution coefficient, log D of compound at pH 6.5. Type of series: physicochemical. Particulars: octanol/water.
Series [22] in a line: AUC (0 to 24 hrs) in nude rat xenografted with human Calu6 cells harboring KRAS Q61K mutant at 75 mg/kg, po administered daily for 18 days starting from day 13 post tumor implantation and measured on day 31. Format: ADME, organism-based. Details: time < 24 hr, dose 75 mg/kg, route oral. As to conditions: in vivo. The method in brief: as §1

One compound from ChEMBL document CHEMBL4342410, “Design and Discovery of N-(3-(2-(2-Hydroxyethoxy)-6-morpholinopyridin-4-yl)-4-methylphenyl)-2-(trifluoromethyl)isonicotinamide, a Selective, Efficacious, and Well-Tolerated RAF Inhibitor Targeting RAS Mutant Cancers: The Path to the Clinic” (J Med Chem, 2020) can be followed below.

Chain of Voltage-gated inwardly rectifying potassium channel KCNH2 (Q12809 whole entry): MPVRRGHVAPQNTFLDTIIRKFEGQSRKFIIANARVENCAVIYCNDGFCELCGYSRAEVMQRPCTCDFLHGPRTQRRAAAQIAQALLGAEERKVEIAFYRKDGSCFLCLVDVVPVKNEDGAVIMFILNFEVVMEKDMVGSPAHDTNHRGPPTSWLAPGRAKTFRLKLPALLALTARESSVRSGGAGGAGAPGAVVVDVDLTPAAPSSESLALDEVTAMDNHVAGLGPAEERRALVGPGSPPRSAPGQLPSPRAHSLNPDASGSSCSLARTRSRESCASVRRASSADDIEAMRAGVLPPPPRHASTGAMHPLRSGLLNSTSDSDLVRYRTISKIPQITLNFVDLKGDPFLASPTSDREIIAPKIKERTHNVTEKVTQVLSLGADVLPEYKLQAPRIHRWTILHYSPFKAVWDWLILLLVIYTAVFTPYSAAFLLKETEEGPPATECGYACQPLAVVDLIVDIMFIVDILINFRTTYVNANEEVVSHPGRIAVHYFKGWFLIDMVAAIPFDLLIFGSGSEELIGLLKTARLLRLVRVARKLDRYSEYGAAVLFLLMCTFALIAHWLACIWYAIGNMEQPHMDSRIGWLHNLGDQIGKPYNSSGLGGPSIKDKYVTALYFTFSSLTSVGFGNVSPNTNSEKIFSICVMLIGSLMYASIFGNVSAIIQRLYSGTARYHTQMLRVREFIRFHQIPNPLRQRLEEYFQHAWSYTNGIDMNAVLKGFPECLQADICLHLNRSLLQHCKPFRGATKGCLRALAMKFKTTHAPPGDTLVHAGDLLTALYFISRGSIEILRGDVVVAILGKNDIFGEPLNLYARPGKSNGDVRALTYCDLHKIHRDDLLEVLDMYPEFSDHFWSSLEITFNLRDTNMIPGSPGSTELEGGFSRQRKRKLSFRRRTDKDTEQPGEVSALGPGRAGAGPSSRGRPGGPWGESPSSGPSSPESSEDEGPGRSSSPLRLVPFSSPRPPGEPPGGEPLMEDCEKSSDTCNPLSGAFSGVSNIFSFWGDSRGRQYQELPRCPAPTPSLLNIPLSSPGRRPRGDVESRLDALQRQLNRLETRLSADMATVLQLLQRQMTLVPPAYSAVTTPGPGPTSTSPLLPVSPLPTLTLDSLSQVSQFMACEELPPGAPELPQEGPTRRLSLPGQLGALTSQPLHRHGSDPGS
Chain of Serine/threonine-protein kinase B-raf (P15056 whole entry): as the sequence (P15056 whole entry V600E, the tested form may be a part) above, with E600V counted along it
Chain of Platelet-derived growth factor receptor beta (P09619 whole entry, the tested form may be a part): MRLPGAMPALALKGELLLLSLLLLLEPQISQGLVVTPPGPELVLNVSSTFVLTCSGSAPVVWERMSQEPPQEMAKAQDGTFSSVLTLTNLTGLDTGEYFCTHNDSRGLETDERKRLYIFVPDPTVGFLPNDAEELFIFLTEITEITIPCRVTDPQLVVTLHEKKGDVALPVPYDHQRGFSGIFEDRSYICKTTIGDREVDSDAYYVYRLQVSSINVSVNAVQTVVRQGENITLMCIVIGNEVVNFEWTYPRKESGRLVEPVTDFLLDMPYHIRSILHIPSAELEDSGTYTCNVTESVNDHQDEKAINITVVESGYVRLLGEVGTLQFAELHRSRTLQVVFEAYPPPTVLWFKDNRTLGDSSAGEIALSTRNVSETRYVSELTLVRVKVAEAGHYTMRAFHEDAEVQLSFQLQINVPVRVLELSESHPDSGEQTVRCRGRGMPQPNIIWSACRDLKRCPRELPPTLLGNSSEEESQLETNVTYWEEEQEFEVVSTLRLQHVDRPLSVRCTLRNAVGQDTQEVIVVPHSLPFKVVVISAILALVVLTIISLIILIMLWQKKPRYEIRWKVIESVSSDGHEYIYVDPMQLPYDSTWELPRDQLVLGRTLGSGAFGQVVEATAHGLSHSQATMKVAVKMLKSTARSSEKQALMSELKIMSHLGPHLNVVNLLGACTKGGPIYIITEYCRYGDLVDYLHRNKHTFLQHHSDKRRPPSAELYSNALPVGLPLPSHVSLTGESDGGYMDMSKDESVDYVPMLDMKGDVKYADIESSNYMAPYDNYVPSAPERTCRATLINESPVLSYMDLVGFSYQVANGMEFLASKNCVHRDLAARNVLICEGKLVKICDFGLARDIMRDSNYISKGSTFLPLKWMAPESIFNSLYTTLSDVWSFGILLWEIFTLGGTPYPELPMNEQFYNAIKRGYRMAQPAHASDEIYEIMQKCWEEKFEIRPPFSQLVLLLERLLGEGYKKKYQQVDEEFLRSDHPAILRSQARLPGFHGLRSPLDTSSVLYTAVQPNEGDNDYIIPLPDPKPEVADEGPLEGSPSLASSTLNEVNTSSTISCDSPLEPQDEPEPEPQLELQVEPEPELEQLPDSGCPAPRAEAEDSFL

In general, IC50 refers to the concentration that gives 50% inhibition. Low readings indicate greater potency in that assay, high ones weaker potency in that assay. As a reminder, the Kd is the concentration at which binding is half-saturated. A higher Kd goes with a looser complex. One may read the Cmax as the maximum level reached in the sampled fluid or tissue. What is called EC50 is the concentration that produces a half-maximal response. For orientation: Papp B→A means how fast a substance crosses the layer from the basolateral side. The term logD denotes the decadic logarithm of the distribution of all forms, ionised or not, between an organic phase and buffer at a given pH. Read a low logD as a more hydrophilic compound. Broadly, the Tmax is the time from dosing to the highest level. In general, AUC(0-inf) refers to total exposure, with the tail of the curve extrapolated. A lower AUC(0-inf) goes with low exposure. Broadly, the T/C is the ratio of treated to control. For orientation: AUC means the area under the concentration-time curve, a measure of exposure. The low end stands for less exposure, the high end for more exposure. Consider `Cc1ccc(NC(=O)c2ccnc(C(F)(F)F)c2)cc1-c1cc(OCCO)nc(N2CCOCC2)c1` [NAPORAFENIB], for which the IC50 in [1] is 0.4 nM; in series [3], above 10000 nM. In addition, the clearance in series [2] stood at 3.5 mL/min/kg. In addition, the Kd in [4] was found to be 3.6 nM; in series [17] it was 14 nM. In addition, the remaining at 3 h in series [5] is above 90%. The Activity in series [6] is above 98%; in [12], 84%. Further, the Cmax in [7] came out at 8.68 µM; in series [19], 0.4 µM. Further, the EC50 in series [8] is 160 nM. Moreover, the Tlast in [9] was 24 h. Moreover, the “T>IC50” value in series [10] came to 24 h. Also, the Papp B→A in [11] came out at 19 ×10⁻⁶ cm/s. Also, the logD is above 3 in series [13] and above 4 in [21]. The Vd in [14] worked out at 1.7 L/kg. In addition, the Tmax in [15] and in [20] was 3 h each time. In [16], the microsomal CLint is 13.5 µL/min/mg. In [18], this compound came in with an AUC(0-inf) of 4.3 µM·h. Also, in the series on Calu-6, the T/C came out at 29%. Also, the AUC at 24 h in series [22] stood at 105 µM·h.
